# Published values of several laboratories.
# Protocols differ between the studies behind these lines.
# Histone acetyltransferase KAT6B: Histone acetyltransferase KAT6B (Homo sapiens, UniProt Q8WYB5)
# NOX5: NADPH oxidase 5 (NOX5, Homo sapiens, UniProt Q96PH1)
# PIK3CA: Phosphatidylinositol 4,5-bisphosphate 3-kinase catalytic subunit alpha isoform (PIK3CA, Homo sapiens, UniProt P42336)
# Trpm7 F924W: Transient receptor potential cation channel subfamily M member 7 (Trpm7, Mus musculus, UniProt Q923J1, F924W)
# KDR: Vascular endothelial growth factor receptor 2 (KDR, Homo sapiens, UniProt P35968)
# PIK3CB: Phosphatidylinositol 4,5-bisphosphate 3-kinase catalytic subunit beta isoform (PIK3CB, Homo sapiens, UniProt P42338)
# DNA polymerase catalytic subunit: DNA polymerase catalytic subunit (Human cytomegalovirus, UniProt P08546)
target,assay,setting,IC50 [nM],Compound
Histone acetyltransferase KAT6B,"enzyme activity, inhibitor, TR-FRET",,150,Cc1cc(Br)cc2oc(C(=O)NS(=O)(=O)c3ccccc3-c3ccccc3)cc12
NOX5,"enzyme activity, inhibitor",,5200,Cc1coc2c1C(=O)C(=O)c1c-2ccc2c1CCCC2(C)CO (stereo not drawn)
PIK3CA,"enzyme activity, inhibitor, ADP detection",,195,Cc1nc(Nc2ccc3c(c2)C(C)(C)C(=O)N3)c2ccccc2n1
"YTH domain-containing protein 1 (Homo sapiens, UniProt Q96MU7)","ligand displacement, FP",,29000,O=C(/C=C/c1ccc(O)c2oc(-c3ccc(O)c(O)c3)cc12)O[C@H](Cc1ccc(O)c(O)c1)C(=O)O
Trpm7 F924W,calcium signal,,5580,N#Cc1ccc(COC[C@H]2O[C@@H](n3c(NCc4ccc(Cl)c(Cl)c4)nc4c(N)ncnc43)[C@H](O)[C@@H]2O)cc1
KDR,"cell-free assay, inhibitor",,148,CC(=NNC(=O)c1ccncc1)c1ccc(Nc2nnc(-c3ccc(Cl)cc3)c3ccccc23)cc1
NOX5,"enzyme activity, inhibitor",,3900,Cc1coc2c1C(=O)C(=O)c1c-2ccc2c(C)cccc12
PIK3CB,"enzyme activity, inhibitor, ADP detection",,506,COc1cc2ncnc(Nc3ccc4c(c3)/C(=C/c3ccccc3)C(=O)N4C)c2cc1OC
Histone acetyltransferase KAT6B,"enzyme activity, inhibitor, TR-FRET",,41,COc1cc(C)c2cc(C(=O)NS(=O)(=O)c3ccc(C)cc3-c3ccccc3)oc2c1
DNA polymerase catalytic subunit,"enzyme activity, inhibitor",,2260,CC1(C)CN(C(=O)Cn2c(=O)c(C(=O)NCc3ccc(Cl)cc3)cc3nccnc32)C1
Histone acetyltransferase KAT6B,"enzyme activity, inhibitor, TR-FRET",,309,CCOc1ccccc1S(=O)(=O)NC(=O)c1cc2c(OC)cc(OC)cc2o1
KDR,"cell-free assay, inhibitor",,195,O=C(Nc1ccccc1)Nc1ccc(Oc2nnc(-c3ccc(Cl)cc3)c3ccccc23)cc1
PIK3CB,"enzyme activity, inhibitor, ADP detection",,110,COc1cc2ncnc(Nc3ccc4c(c3)/C(=C/c3cccc(Cl)c3)C(=O)N4C)c2cc1OC
Histone acetyltransferase KAT6B,"enzyme activity, inhibitor, TR-FRET",,12200,CCCOc1ccc2cc(C(=O)NS(=O)(=O)c3ccccc3-c3ccccc3)oc2c1
DNA polymerase catalytic subunit,"enzyme activity, inhibitor",,954,COc1cnc2c(cc(C(=O)NCc3ccc(Cl)cc3)c(=O)n2CC(=O)N2CC(C)(F)C2)n1
Histone acetyltransferase KAT6B,"enzyme activity, inhibitor, TR-FRET",,68,COc1cc(C)c2cc(C(=O)NS(=O)(=O)c3ccccc3OC)oc2c1
PIK3CA,"enzyme activity, inhibitor, ADP detection",,164,Cc1nc(Nc2ccc3c(c2)C(C)(C)C(=O)N3C)c2ccccc2n1
Histone acetyltransferase KAT6B,"enzyme activity, inhibitor, TR-FRET",,161,COc1cc(C)c2cc(C(=O)NS(=O)(=O)c3ccc(-c4ccccc4)cc3)oc2c1
"Cathepsin G (CTSG, Homo sapiens, UniProt P08311)","enzyme activity, inhibitor, absorbance",pH 7.4,4900,O=c1oc(-c2cccnc2)nc2ccccc12
PIK3CA,"enzyme activity, inhibitor, ADP detection",,53.4,Cc1nc(N(C)c2ccc3c(c2)/C(=C/c2ccccc2Cl)C(=O)N3C)c2ccccc2n1
Trpm7 F924W,calcium signal,,5120,c1ccc2c(c1)CCC[C@H]2Nc1nc2ccccc2[nH]1
PIK3CA,"enzyme activity, inhibitor, ADP detection",,27.7,Cc1nc(Nc2ccc3c(c2)/C(=C/c2ccccc2Cl)C(=O)N3)c2ccccc2n1
KDR,"enzyme activity, inhibitor, ELISA",,1210,O=C(O)Cc1csc(NC(=O)c2cc3ccccc3[nH]2)n1
PIK3CA,"enzyme activity, inhibitor, ADP detection",,45.5,Cc1nc(Nc2ccc3c(c2)/C(=C/c2ccccc2C)C(=O)N3)c2ccccc2n1
NOX5,"enzyme activity, inhibitor",,1900,Cc1coc2c1C(=O)C(=O)c1c-2ccc2c1CCCC2(C)C
Histone acetyltransferase KAT6B,"enzyme activity, inhibitor, TR-FRET",,3020,CCOc1ccc2cc(C(=O)NS(=O)(=O)c3ccccc3-c3ccccc3)oc2c1
PIK3CB,"enzyme activity, inhibitor, ADP detection",,103,COc1cc2ncnc(N(C)c3ccc4c(c3)/C(=C/c3cccc(Cl)c3)C(=O)N4C)c2cc1OC
